For orientation: CC50 means the concentration that lowers cell viability or growth by half. In general, IC50 refers to the concentration that inhibits the measured activity by half.

This note sets out measurements from ChEMBL document CHEMBL3784952, “Design, discovery, modelling, synthesis, and biological evaluation of novel and small, low toxicity s-triazine derivatives as HIV-1 non-nucleoside reverse transcriptase inhibitors” (Bioorg Med Chem, 2016).

For data set [1], the system named is Human immunodeficiency virus 1. The data set can be described thus: Antiviral activity against HIV1 virus-like particles harboring reverse transcriptase Y181C mutant infected in human U2OS cells after 24 hrs by Renilla luciferase assay. It is filed as functional, organism-based. In short, it runs like this:
(§1)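 U2OS cells seeded 5 × 10^4 per well, infected next day with HIV-1 VLPs carrying wt or mutant RT at MOI 0.01 with polybrene 6 μg/mL plus compound; 1 h at 37 °C, washed, compound-containing media 24 h, then compound-free media 24 h. Lysate Gluc activity (Renilla luciferase reagent) normalised to protein.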

Data set [2] is described as follows: Cytotoxicity against human TZM-bl cells assessed as reduction of cell viability after 48 hrs. The class given is cell-based. Summed up:
(§2)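 Impedance-based real-time viability: U2OS (3.5 × 10^3) or TZM-bl (8.5 × 10^3) cells seeded on electrode plates, compounds in DMSO added 24 h later (final DMSO 0.5%), cell index recorded over a further 48 h. CC50 = concentration lowering cell index by 50% relative to DMSO-only cells.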

For data set [3], the system named is Human immunodeficiency virus 1. The data set can be described thus: Antiviral activity against HIV1 virus-like particles harboring wild type reverse transcriptase infected in human U2OS cells after 24 hrs by Renilla luciferase assay. The class given is functional, organism-based. The conditions noted are these: read-out: IC50. Summed up:
as §1

In data set [4] the test system is Human immunodeficiency virus 1. Put plainly: Antiviral activity against HIV1 virion infected in human TZM-bl cells after 48 hrs by firefly luciferase assay. It is filed as functional, organism-based. Summed up: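 TZM-bl cells (LTR-driven firefly luciferase), 5 × 10^4 per well, infected next day with ACH-2-derived HIV-1 stock (PMA-induced; 30 ng p24 per well) plus compound for 2 h at 37 °C; medium then replaced with compound-containing medium for 48 h.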

The target in data set [5] is Human immunodeficiency virus type 1 reverse transcriptase (Human immunodeficiency virus 1, UniProt Q72547). Put plainly: (§3) Inhibition of HIV1 reverse transcriptase using 234-nt long RNA/18-mer DNA oligonucleotide as template/primer preincubated for 15 mins followed by incubation with template/primer for 40 mins by liquid scintillation counting in presence of alpha[P33]-dCTP.

Data set [6] can be described thus: Cytotoxicity against human U2OS cells assessed as reduction of cell viability after 48 hrs. It is filed as cell-based. Summed up: as §2
Data set [7] deals with Human immunodeficiency virus 1. The data set can be described thus: Selectivity ratio of IC50 for HIV1 virus-like particles harboring reverse transcriptase K103N/Y181C double mutant to IC50 for HIV1 virus-like particles harboring wild type reverse transcriptase. It is filed as functional.
The test system of data set [8] is Human immunodeficiency virus 1. Put plainly: Antiviral activity against HIV1 virus-like particles harboring reverse transcriptase K103N/Y181C double mutant infected in human U2OS cells after 24 hrs by Renilla luciferase assay. It is filed as functional, organism-based. In short, it runs like this: as §1
In data set [9] the test system is Human immunodeficiency virus 1. Put plainly: Antiviral activity against HIV1 virus-like particles harboring reverse transcriptase K103N mutant infected in human U2OS cells after 24 hrs by Renilla luciferase assay. The class given is functional, organism-based. Summed up:
as §1

The nature of data set [10]: Selectivity index, ratio of CC50 for human U2OS cells to IC50 for HIV1 virus-like particles infected in U2OS cells. It is filed as functional.
Data set [11] can be described thus: Selectivity index, ratio of CC50 for human TZM-bl cells to IC50 for HIV1 virion […]. It is filed as functional.
For data set [12], the target named is Human immunodeficiency virus type 1 reverse transcriptase (Human immunodeficiency virus 1) (UniProt Q72547). The description is as §3.
Data set [13] deals with Human immunodeficiency virus 1. The data set can be described thus: Potency index, ratio of nevirapine IC50 to compound IC50 for HIV1 virus-like particles infected in human U2OS cells. It is filed as functional.
The mark [14] stands for this setting: Human immunodeficiency virus 1, U2OS, 24 h.
[15] abbreviates: Human immunodeficiency virus 1, TZM-bl, 48 h, read-out: IC50.

Activity calls are given as the source filed them. The calls are words filed in the database; no cut-off is given here.

Take `Cc1ccc(Nc2nc(O)nc(Nc3ccc(C)cc3)n2)cc1`: the result in data set [1] and in data set [9] was inactive. For the same molecule, the CC50 at 48 h in data set [2] and in data set [6] was > 12.5 µM each time. Further, the IC50 in [3] (setting [14]) is 0.067 µM; in [4] (setting [15]) it was 0.16 µM; in [5] (read-out: IC50), 55.1 µM; in data set [8] (Human immunodeficiency virus 1, U2OS) it was 8 µM. For the same molecule, the “Ratio IC50” value in data set [7] was >100.

In the case of `Cc1ccc(Nc2nc(N)nc(Nc3ccc(C)cc3)n2)cc1`, the “Ratio CC50/IC50” value is given as 17 in [10] and 10 in data set [11]. The result in data set [1], in data set [8] and in data set [9] was inactive. The results for the CC50 at 48 h in [2] and in data set [6] were 57 µM and 42.2 µM, respectively. Moreover, the figures for the IC50 in [3] (setting [14]), in data set [4] (setting [15]) and in data set [5] (read-out: IC50) were 2.5 µM, 5.6 µM and 116 µM, respectively. Moreover, in data set [12], the inhibition entry is “Dose-dependent effect”.

Turning to `Cc1ccc(Nc2nc(NCC3CCCO3)nc(Nc3ccc(C)cc3)n2)cc1` (stereo in doubt; 8), the concentration for half-maximal inhibition (IC50) in data set [3] (u2os) is 16 µM; in data set [4] (tzm-bl) it was “Not Active”; in [5], “Not Active”. In addition, in data set [13], the “Ratio IC50” value stood at 10. Further, the CC50 at 48 h in data set [6] is > 50 µM.
